Experimental data published in ChEMBL document CHEMBL4414601 (J Med Chem, 2019).
Converted amounts (≈) assume the structure as drawn.

Experiments:
[1] = Permeability of compound by PAMPA
L929 = assay: Cytotoxicity against mouse L929 cells assessed as reduction in viability by dual luciferase reporter gene assay; assay type: ADME, cell-based
[2] = Lipophilicity, LogD of compound by reverse phase HPLC analysis
Plasmodium falciparum = assay: Antiplasmodial activity against Plasmodium falciparum 3D7A erythrocytic stage assessed as reduction in [3H]hypoxanthine incorporation preincubated for 24 hrs followed by [3H]hypoxanthine addition and measured after 24 hrs by microbeta scintillation counting method; assay type: functional, organism-based
Method in brief: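 Nine threefold serial dilutions from 5 μM top concentration. Incubated 24 h at 37 °C under 5% CO2/5% O2/90% N2, then 0.2 μCi [3H]-hypoxanthine per well for another 24 h. Cells harvested on glass fibre filters and counted. Data normalized to compound-free parasitized RBCs; IC50 fitted.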

[3] = Aqueous solubility of compound; conditions: buffer

SMILES	Papp [1]	EC50 (L929)	chromatographic logD [2]	EC50 (Plasmodium falciparum)	solubility [3]
Fc1ccc(-c2nc(C3CCNCC3)sc2-c2ccnc(NCC3CCCO3)n2)cc1 (stereo not given)	32 ×10⁻⁶ cm/s	17 µM	2.77	> 5 µM	299 µM (≈ 131 µg/mL)
O=C(Nc1nc(-c2ccc(F)cc2)c(-c2ccnc(Nc3ccc(N4CCNCC4)cc3)n2)s1)C1CC1	2 ×10⁻⁶ cm/s	25.7 µM	2.53	> 5 µM	–
CN1CCN(CCNc2nccc(-c3sc(C4CCNCC4)nc3-c3ccc(F)cc3)n2)CC1	1 ×10⁻⁶ cm/s	100 µM	1.34	> 5 µM	238 µM (≈ 115 µg/mL)
COCCNc1nccc(-c2sc(C3CCNCC3)nc2-c2ccc(F)cc2)n1	30 ×10⁻⁶ cm/s	33.9 µM	2.45	> 5 µM	235 µM (≈ 97.2 µg/mL)
Fc1ccc(-c2nc(C3CCNCC3)sc2-c2ccnc(N3CCC(N4CCOCC4)CC3)n2)cc1	27 ×10⁻⁶ cm/s	15.5 µM	2.83	2.37 µM	251 µM (≈ 128 µg/mL)
Fc1ccc(-c2nc(C3CCNCC3)sc2-c2ccnc(NCCN3CCOCC3)n2)cc1	17 ×10⁻⁶ cm/s	–	2.02	> 5 µM	408 µM (≈ 191 µg/mL)
Cc1nc(Nc2nccc(-c3sc(C4CCNCC4)nc3-c3ccc(F)cc3)n2)ccc1F	30 ×10⁻⁶ cm/s	5.2 µM	3.96	> 5 µM	16 µM (≈ 7.43 µg/mL)
Cc1nnc(Nc2nccc(-c3sc(C4CCNCC4)nc3-c3ccc(F)cc3)n2)s1	8 ×10⁻⁶ cm/s	4.4 µM	2.02	4.44 µM	74 µM (≈ 33.6 µg/mL)
Oc1cc(Nc2nccc(-c3sc(C4CCNCC4)nc3-c3ccc(F)cc3)n2)ccn1	2 ×10⁻⁶ cm/s	100 µM	1.64	3.47 µM	–
Cc1nc(Nc2nccc(-c3sc(C4CCNCC4)nc3-c3ccc(F)cc3)n2)cc(C2CCC2)c1F	–	18.6 µM	5.52	> 5 µM	7 µM (≈ 3.63 µg/mL)
CCc1cc(Nc2nccc(-c3sc(C4CCNCC4)nc3-c3ccc(F)cc3)n2)nc(C)c1F	–	4.3 µM	4.92	2.9 µM	17 µM (≈ 8.37 µg/mL)
O=S(=O)(Nc1nc(-c2ccc(F)cc2)c(-c2ccnc(Nc3ccc(N4CCNCC4)cc3)n2)s1)C1CCNCC1	3 ×10⁻⁶ cm/s	74.1 µM	1.34	> 5 µM	–
Fc1ccc(-c2nc(C3CCNCC3)sc2-c2ccnc(Nc3ccccn3)n2)cc1	33 ×10⁻⁶ cm/s	6.2 µM	2.96	2.41 µM	56 µM (≈ 24.2 µg/mL)
Cc1cc(Nc2nccc(-c3sc(C4CCNCC4)nc3-c3ccc(F)cc3)n2)nn1C	20 ×10⁻⁶ cm/s	5.1 µM	2.52	> 5 µM	146 µM (≈ 65.6 µg/mL)
OC1CCN(c2nccc(-c3sc(C4CCNCC4)nc3-c3ccc(F)cc3)n2)C1 (stereo not given)	6.5 ×10⁻⁶ cm/s	72.4 µM	1.92	> 5 µM	273 µM (≈ 116 µg/mL)
CN1CCC(Nc2nccc(-c3sc(C4CCNCC4)nc3-c3ccc(F)cc3)n2)C1 (stereo not given)	1.7 ×10⁻⁶ cm/s	37.2 µM	1.14	2.72 µM	402 µM (≈ 176 µg/mL)
Nc1nccc(-c2sc(C3CCNCC3)nc2-c2ccc(F)cc2)n1	13 ×10⁻⁶ cm/s	55 µM	1.5	2.2 µM	467 µM (≈ 166 µg/mL)
Fc1ccc(-c2nc(C3CCNCC3)sc2-c2ccnc(N3CCC(CN4CCOCC4)CC3)n2)cc1	38 ×10⁻⁶ cm/s	12.9 µM	3.75	> 5 µM	355 µM (≈ 186 µg/mL)

SMILES	Papp [1]	EC50 (L929)	chromatographic logD [2]	EC50 (Plasmodium falciparum)	solubility [3]
Fc1ccc(-c2nc(C3CCNCC3)sc2-c2ccnc(N3CCCC3)n2)cc1	46 ×10⁻⁶ cm/s	13.8 µM	3.71	> 5 µM	374 µM (≈ 153 µg/mL)
OCCNc1nccc(-c2sc(C3CCNCC3)nc2-c2ccc(F)cc2)n1	1 ×10⁻⁶ cm/s	61.7 µM	1.52	4.05 µM	351 µM (≈ 140 µg/mL)
CCOC(=O)N1CCC(c2nc(-c3ccc(F)cc3)c(-c3ccnc(Nc4ccc(N5CCN(C)CC5)cc4)n3)s2)CC1	41 ×10⁻⁶ cm/s	6.5 µM	6.66	> 5 µM	23 µM (≈ 13.8 µg/mL)
CN(C)CCNc1nccc(-c2sc(C3CCNCC3)nc2-c2ccc(F)cc2)n1	2.4 ×10⁻⁶ cm/s	100 µM	1.07	3.11 µM	244 µM (≈ 104 µg/mL)
CCOc1nccc(Nc2nccc(-c3sc(C4CCNCC4)nc3-c3ccc(F)cc3)n2)n1	17 ×10⁻⁶ cm/s	2.1 µM	3.21	0.6 µM	35 µM (≈ 16.7 µg/mL)
c1cc(Nc2nccc(-c3sc(C4CCNCC4)nc3C3CC3)n2)ncn1	18 ×10⁻⁶ cm/s	43.7 µM	1.71	3.45 µM	139 µM (≈ 52.7 µg/mL)
CN1CCN(c2ccc(Nc3nccc(-c4sc(N)nc4-c4ccc(F)cc4)n3)cc2)CC1	26 ×10⁻⁶ cm/s	2.5 µM	3.61	> 5 µM	8 µM (≈ 3.69 µg/mL)
CCCS(=O)(=O)Nc1nc(-c2ccc(F)cc2)c(-c2ccnc(Nc3ccc(N4CCNCC4)cc3)n2)s1	–	100 µM	2.5	4.86 µM	–
Fc1ccc(-c2nc(C3CCNCC3)sc2-c2ccnc(NCCN3CCCC3)n2)cc1	1 ×10⁻⁶ cm/s	38 µM	1.13	3.19 µM	297 µM (≈ 134 µg/mL)
Nc1nc(-c2ccc(F)cc2)c(-c2ccnc(Nc3ccc(N4CCOCC4)cc3)n2)s1	3 ×10⁻⁶ cm/s	19.5 µM	4.61	–	26 µM (≈ 11.7 µg/mL)
Cc1csc(Nc2nccc(-c3sc(C4CCNCC4)nc3-c3ccc(F)cc3)n2)n1	15 ×10⁻⁶ cm/s	2.2 µM	2.99	3.85 µM	40 µM (≈ 18.1 µg/mL)
Fc1ccc(-c2nc(C3CCNCC3)oc2-c2ccnc(Nc3ccncn3)n2)cc1	19 ×10⁻⁶ cm/s	21.4 µM	1.79	> 5 µM	226 µM (≈ 94.3 µg/mL)
CN(C)C(CNc1nccc(-c2sc(C3CCNCC3)nc2-c2ccc(F)cc2)n1)C1CC1 (stereo not given)	3.4 ×10⁻⁶ cm/s	12 µM	1.68	2.35 µM	514 µM (≈ 240 µg/mL)
Fc1ccc(-c2nc(C3CCNCC3)sc2-c2ccnc(N3CCC(N4CCC4)CC3)n2)cc1	7.2 ×10⁻⁶ cm/s	25.7 µM	1.63	4.25 µM	114 µM (≈ 54.6 µg/mL)
Fc1ccc(-c2nc(C3CCNCC3)sc2-c2ccnc(Nc3ccn(C4CCNCC4)n3)n2)cc1	3 ×10⁻⁶ cm/s	100 µM	1.29	3.31 µM	131 µM (≈ 66.1 µg/mL)
Cc1nccc(Nc2nccc(-c3sc(C4CCNCC4)nc3-c3ccc(F)cc3)n2)n1	18 ×10⁻⁶ cm/s	2.5 µM	2.43	0.81 µM	47 µM (≈ 21 µg/mL)
O[C@H]1CC[C@H](Nc2nccc(-c3sc(C4CCNCC4)nc3-c3ccc(F)cc3)n2)CC1	5.5 ×10⁻⁶ cm/s	27.5 µM	2.12	> 5 µM	287 µM (≈ 130 µg/mL)
COc1cc(Nc2nccc(-c3sc(C4CCNCC4)nc3-c3ccc(F)cc3)n2)cc(C)n1	19 ×10⁻⁶ cm/s	1.2 µM	3.36	0.38 µM	–
